Data taken from ChEMBL document CHEMBL1158349, “Synthesis and antimicrobial evaluation of 1-(benzofuran-2-yl)-4-nitro-3-arylbutan-1-ones and 3-(benzofuran-2-yl)-4,5-dihydro-5-aryl-1-[4-(aryl)-1,3-thiazol-2-yl]-1H-pyrazoles” (2009).

Key:
Format in all cases: functional
Details in all cases: read-out: DIZ
Staphylococcus aureus = assay: Antibacterial activity against Staphylococcus aureus at 100 ug after 24 hrs by agar disc-diffusion method
Outline: (§1)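 Agar disc-diffusion on nutrient agar. Sterile 6 mm filter-paper discs moistened with the test compound in DMSO were placed on plates seeded separately with each bacterium. Amoxicillin was the reference drug. Plates were incubated at 37 °C, and the growth-inhibition zone diameter was measured after 24 h.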

Candida albicans = assay: Antifungal activity against Candida albicans at 100 ug after 48 hrs by agar disc-diffusion method
Outline: (§2)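 Disc diffusion on nutrient agar. Plates were inoculated separately with each fungus, then 6 mm paper discs wetted with the compound solution in DMSO were applied. Fluconazole was the reference drug. Plates were incubated at 37 °C, and inhibition-zone diameters were read after 48 h.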

Bacillus subtilis = assay: Antibacterial activity against Bacillus subtilis at 100 ug after 24 hrs by agar disc-diffusion method; outline: as §1
Aspergillus niger = assay: Antifungal activity against Aspergillus niger at 100 ug after 48 hrs by agar disc-diffusion method; outline: as §2
Escherichia coli = assay: Antibacterial activity against Escherichia coli at 100 ug after 24 hrs by agar disc-diffusion method; outline: as §1

SMILES	zone of inhibition at 100 µg/disc (Staphylococcus aureus)	zone of inhibition at 100 µg/disc (Candida albicans)	zone of inhibition at 100 µg/disc (Bacillus subtilis)	zone of inhibition at 100 µg/disc (Aspergillus niger)	zone of inhibition at 100 µg/disc (Escherichia coli)
COc1ccc(C(CC(=O)c2cc3ccccc3o2)C[N+](=O)[O-])cc1 (stereo not given)	0 mm	25 mm	0 mm	0 mm	12 mm
NC(=S)N1N=C(c2cc3ccccc3o2)CC1c1ccc(Cl)cc1 (stereo not given)	0 mm	0 mm	12 mm	15 mm	15 mm
O=C(CC(C[N+](=O)[O-])c1ccccc1)c1cc2ccccc2o1 (stereo not given)	0 mm	30 mm	0 mm	0 mm	12 mm
c1ccc(-c2csc(N3N=C(c4cc5ccccc5o4)CC3c3ccccc3)n2)cc1 (stereo not given)	17 mm	0 mm	0 mm	0 mm	25 mm
Clc1ccc(C2CC(c3cc4ccccc4o3)=NN2c2nc(-c3ccccc3)cs2)cc1 (stereo not given)	0 mm	25 mm	0 mm	15 mm	12 mm
O=C(CC(C[N+](=O)[O-])c1ccc(Cl)cc1)c1cc2ccccc2o1 (stereo not given)	0 mm	20 mm	0 mm	15 mm	12 mm
Brc1ccc(-c2csc(N3N=C(c4cc5ccccc5o4)CC3c3ccccc3)n2)cc1 (stereo not given)	0 mm	0 mm	0 mm	0 mm	0 mm
NC(=S)N1N=C(c2cc3ccccc3o2)CC1c1ccccc1 (stereo not given)	0 mm	5 mm	0 mm	0 mm	0 mm
Clc1ccc(C2CC(c3cc4ccccc4o3)=NN2c2nc(-c3ccc(Br)cc3)cs2)cc1 (stereo not given)	0 mm	25 mm	0 mm	0 mm	0 mm
CC1(C)S[C@@H]2[C@H](NC(=O)[C@H](N)c3ccc(O)cc3)C(=O)N2[C@H]1C(=O)O [AMOXICILLIN]	20 mm	–	20 mm	–	20 mm
OC(Cn1cncn1)(Cn1cncn1)c1ccc(F)cc1F [FLUCONAZOLE]	–	20 mm	–	20 mm	–
